Test results taken from publication PMC9682045 (Biochemistry and Biophysics Reports, 2022).
pEC50: −log10 of the molar value. Values joined by “and” are separate entries in the source; they are usually repeats but may differ in a detail not shown here. Equal entries are not always repeated.

Tests used:
[1] = test system: COVID-19-related lethality; conditions: meta-regression, patients with MS and COVID-19, N = 5634, P = 0.035; cited from earlier work
[2] = Cytotoxicity in the HCoV 229E qPCR assay; type: cell-based; conditions: human, MRC5 cells, not infected
In short: (§1)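 Uninfected MRC5 human fetal lung fibroblasts seeded at 20,000 cells/well; test compound in cell assay medium as 3-fold serial dilutions to 8 concentrations, duplicate wells. Untreated cell controls run in parallel. Cytotoxicity expressed as percentage viability, with CC50 derived from this.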

[3] = a patient with MS; cited from earlier work
[4] = Cytotoxicity in the HCoV 229E CPE assay; type: cell-based; conditions: human, MRC5 cells, not infected
In short: as §1

[5] = test system: HCoV 229E; assay: HCoV 229E qPCR assay in MRC5 cells; type: cell-based, human coronavirus 229E; conditions: read-out: HCoV 229E qPCR assay EC50, 200 TCID50, 2 days, viral RNA
In short: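 MRC5 human fetal lung fibroblasts seeded at 20,000 cells/well received test compound (3-fold serial dilutions to 8 concentrations, duplicate wells) in cell assay medium and were infected with 200 TCID50 HCoV 229E. Viral RNA was quantified by qPCR following a previously published protocol. Uninfected untreated and infected untreated controls ran in parallel. Percentage inhibition was recorded; EC50 is the concentration giving 50% of maximal effect.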

SMILES	protective effect on COVID-19-related lethality (β) [1]	CC50 at 2 days [2] [µM]	plasma concentration [3]	CC50 at 3 days [4] [µM]	pEC50 [5]
C/C(O)=C(\C#N)C(=O)Nc1ccc(C(F)(F)F)cc1 [Teriflunomide, teriflunomide]	−0.11	> 100	130 μM and 35 mg/L	> 100	
Cc1oncc1C(=O)Nc1ccc(C(F)(F)F)cc1 [Leflunomide, leflunomide]		> 100		> 100	
CCC(CC)COC(=O)[C@H](C)N[P@](=O)(OC[C@H]1O[C@@](C#N)(c2ccc3c(N)ncnn23)[C@H](O)[C@@H]1O)Oc1ccccc1 [Remdesivir (blinded), remdesivir]		> 100		> 100	> 7.34
